Laboratory results published in ChEMBL document CHEMBL2331349, “Discovery of olmesartan hexetil: a new potential prodrug of olmesartan” (Bioorg Med Chem Lett, 2013).

Key:
Rattus norvegicus [1] = test: Cmax in Sprague-Dawley rat assessed as olmesartan at 20 mg/kg, po; format: ADME, organism-based; set-up: dose 20 mg/kg, route oral; conditions: in vivo
Outline: (§1)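 Male Sprague-Dawley rats (n = 4) dosed orally by feeding tube, 20 mg/kg as olmesartan. Carotid artery blood drawn at 0, 0.5, 1, 2, 3, 4, 6, 8, 10 h; plasma stored until analysis. Olmesartan measured by modified LC–MS/MS. Non-compartmental analysis; AUClast by trapezoidal rule; Tmax given as median (range), others mean ± SD.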

[2] = Half life in rat liver microsomes at 1 uM; format: ADME, Microsome
Outline: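 Incubation with rat liver microsomes, 0.5 mg/mL total protein, 1.2 mM NADPH, 100 mM phosphate buffer pH 7.4. Substrate added from acetonitrile stock to 1 µM final, 37 °C. Samples at 0, 15, 30, 60, 120 min quenched with twofold cold acetonitrile containing internal standard, centrifuged, supernatant by LC–MS/MS. Mean of duplicate experiments.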

Rattus norvegicus [3] = test: Tmax in Sprague-Dawley rat assessed as olmesartan at 20 mg/kg, po; format: ADME, organism-based; set-up: dose 20 mg/kg, route oral; conditions: in vivo; outline: as §1
[4] = Half life in simulated gastric juice at 1 uM; format: physicochemical
Outline: (§2)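 Substrate added from acetonitrile stock to rat plasma or simulated gastric juice, 1 µM final, 37 °C. Samples at 0, 15, 30, 60, 120 min quenched with twofold cold acetonitrile containing internal standard, centrifuged, supernatant analysed by LC–MS/MS. Half-life reported as mean of duplicate experiments.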

[5] = Half life in rat plasma at 1 uM; format: ADME, cell-free; outline: as §2
Rattus norvegicus [6] = test: AUClast in Sprague-Dawley rat assessed as olmesartan at 20 mg/kg, po; format: ADME, organism-based, Plasma; set-up: time 0 - last, dose 20 mg/kg, route oral; conditions: in vivo; outline: as §1

| Compound | Cmax (Rattus norvegicus [1]) [ng/mL] | half-life at 1 µM [2] [min] | Tmax (Rattus norvegicus [3]) [min] | half-life at 1 µM [4] [min] | half-life at 1 µM [5] [min] | AUClast (Rattus norvegicus [6]) [ng·h/mL] |
| --- | --- | --- | --- | --- | --- | --- |
| CCCc1nc(C(C)(C)O)c(C(=O)OC(C)OC(=O)OC2CCCCC2)n1Cc1ccc(-c2ccccc2-c2nnn[nH]2)cc1 (stereo not given) [OLMESARTAN HEXETIL] | 1374.7 | 2.77 | 54 | 390 | 1.54 | 3013.8 |
| CCCc1nc(C(C)(C)O)c(C(=O)OCc2oc(=O)oc2C)n1Cc1ccc(-c2ccccc2-c2nnn[nH]2)cc1 [OLMESARTAN MEDOXOMIL] | 153.6 |  | 60 | > 1000 |  | 501.9 |
